The source made the active and inactive calls.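 The calls were made as follows: active = macrophage DAGL beta lipase probe labeling falls at least half after a 5 mg/kg dose in mice; inactive = 5 mg/kg yields less than half inhibition.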
Target: Diacylglycerol lipase-beta (Mus musculus) (UniProt Q91WC9)
Assay: in vivo DAGLb inhibition in mouse macrophages, late-stage follow-up, in vivo study, gel ABPP, in-gel fluorescence, peritoneal macrophages (AID 602345)
Conditions: C57 mice i.p., peritoneal macrophage DAGLb, gel ABPP HT-01
How it was run: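 Assay system: DAGLb in peritoneal macrophage membranes from thioglycollate-elicited C57 mice / Amount: macrophage membrane fraction at 1 mg/mL protein / Timing: 4 h in vivo exposure, 30 min probe step at 37 °C / Benchmarks: vehicle-only mice / Measured by: in-gel fluorescence scanning after SDS-PAGE separation / Replicates: two mice per dose group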

Diacylglycerol lipase-beta (Mus musculus), sequence (Q91WC9 whole entry, looked up): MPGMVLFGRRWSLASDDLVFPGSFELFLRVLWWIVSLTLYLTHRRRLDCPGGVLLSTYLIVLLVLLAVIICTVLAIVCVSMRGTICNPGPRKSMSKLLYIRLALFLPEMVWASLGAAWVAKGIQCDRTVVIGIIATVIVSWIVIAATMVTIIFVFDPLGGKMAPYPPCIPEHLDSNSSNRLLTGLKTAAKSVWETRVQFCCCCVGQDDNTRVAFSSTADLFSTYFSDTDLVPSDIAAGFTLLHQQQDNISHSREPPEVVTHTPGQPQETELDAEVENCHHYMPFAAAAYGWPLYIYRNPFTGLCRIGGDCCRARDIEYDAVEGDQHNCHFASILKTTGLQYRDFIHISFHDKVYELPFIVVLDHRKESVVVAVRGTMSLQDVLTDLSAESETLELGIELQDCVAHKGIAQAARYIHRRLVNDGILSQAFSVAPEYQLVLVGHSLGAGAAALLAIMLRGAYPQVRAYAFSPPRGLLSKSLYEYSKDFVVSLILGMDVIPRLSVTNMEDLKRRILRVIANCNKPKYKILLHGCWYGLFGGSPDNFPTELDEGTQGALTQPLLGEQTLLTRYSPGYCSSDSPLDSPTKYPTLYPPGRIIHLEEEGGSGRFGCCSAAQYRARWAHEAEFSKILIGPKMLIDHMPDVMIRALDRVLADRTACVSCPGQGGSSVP

| SMILES | outcome |
| --- | --- |
| O=C(N1CCCCC1Cc1ccccc1)n1cc(-c2ccc(-c3ccccc3C(F)(F)F)cc2)nn1 (stereo not drawn) | active |
| COc1ccccc1-c1ccc(-c2cn(C(=O)N3CCCCC3Cc3ccccc3)nn2)cc1 (stereo not drawn) | active |
| O=C(N1CCCCC1Cc1ccccc1)n1cc(-c2ccc(-c3ccccc3)cc2)nn1 (stereo not drawn) | active |
